Laboratory results from ChEMBL document CHEMBL4622992, “New Polyaminoisoprenyl Antibiotics Enhancers against Two Multidrug-Resistant Gram-Negative Bacteria from Enterobacter and Salmonella Species” (J Med Chem, 2020).

What was measured:
Klebsiella aerogenes [1] = assay: Potentiation of chloramphenicol-induced antibacterial activity against Enterobacter aerogenes Ea289 assessed as ratio of the chloramphenicol alone MIC to […] in presence of MIC/4 level of compound incubated for 18 hrs; assay type: functional
In short: (§1)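 Broth microdilution in MH broth, 10^5 CFU inoculum, two-fold antibiotic dilutions, with or without compound at MIC/4. MIC is the lowest concentration with no visible growth after 18 h at 37°C. Gain is antibiotic MIC alone divided by MIC with compound. MICs repeated in at least three independent experiments; up to 5% DMSO.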

[2] = Toxicity in CHO cells assessed as reduction in cell viability incubated for 24 hrs by WST1 assay; assay type: cell-based; conditions: Chinese hamster (Cricetulus griseus)
In short: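 CHO-K1 cells in McCoy's 5A with 10% FCS, exposed in triplicate to 30–1200 μM compound for 24 h at 37°C. After PBS washes, 30 min in medium with 10% WST-1; absorbance at 450 nm. IC50 is the concentration giving 50% loss of viable cells.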

Klebsiella aerogenes [3] = assay: Potentiation of doxycycline-induced antibacterial activity against Enterobacter aerogenes Ea289 assessed as ratio of the doxycycline alone MIC to doxycycline MIC in presence of MIC/4 level of compound incubated for 18 hrs; assay type: functional; in short: as §1
Salmonella typhimurium [4] = assay: Potentiation of chloramphenicol-induced antibacterial activity against Salmonella enterica subsp. enterica serovar Typhimurium BN10055 assessed as ratio of the chloramphenicol alone MIC to […] in presence of MIC/4 level of compound incubated for 18 hrs; assay type: functional; in short: as §1
Salmonella typhimurium [5] = assay: Potentiation of nalidixic acid-induced antibacterial activity against Salmonella enterica subsp. enterica serovar Typhimurium BN10055 assessed as ratio of the nalidixic acid alone MIC to […] in presence of MIC/4 level of compound incubated for 18 hrs; assay type: functional; in short: as §1
Salmonella typhimurium [6] = assay: Potentiation of doxycycline-induced antibacterial activity against Salmonella enterica subsp. enterica serovar Typhimurium BN10055 assessed as ratio of the doxycycline alone MIC to doxycycline MIC in presence of MIC/4 level of compound incubated for 18 hrs; assay type: functional; in short: as §1
Salmonella typhimurium [7] = assay: Potentiation of erythromycin-induced antibacterial activity against Salmonella enterica subsp. enterica serovar Typhimurium BN10055 assessed as ratio of the erythromycin alone MIC to erythromycin MIC in presence of MIC/4 level of compound incubated for 18 hrs; assay type: functional; in short: as §1
Klebsiella aerogenes [8] = assay: Potentiation of erythromycin-induced antibacterial activity against Enterobacter aerogenes Ea289 assessed as ratio of the erythromycin alone MIC to erythromycin MIC in presence of MIC/4 level of compound incubated for 18 hrs
Klebsiella aerogenes [9] = assay: Potentiation of nalidixic acid-induced antibacterial activity against Enterobacter aerogenes Ea289 assessed as ratio of the nalidixic acid alone MIC to nalidixic acid MIC in presence of MIC/4 level of compound incubated for 18 hrs

Structure (SMILES) | Ratio (Klebsiella aerogenes [1]) | IC50 at 24 h [2] [µM] | Ratio (Klebsiella aerogenes [3]) | Ratio (Salmonella typhimurium [4]) | Ratio (Salmonella typhimurium [5]) | Ratio (Salmonella typhimurium [6]) | Ratio (Salmonella typhimurium [7]) | Ratio (Klebsiella aerogenes [8]) | Ratio (Klebsiella aerogenes [9])
CC(C)=CCC/C(C)=C\CCC(C)=CCNCCCN1CCCC1 | 16 | 85.3 | 32 | 16 | 128 | 32 | 16 | 64 | 16
CC(C)=CCCC(C)=CCNCCCN1CCOCC1 | 1 | > 150 | 2 | 2 | 1 | 2 | 1 | 1 | 1
CC(C)=CCC/C(C)=C\CCC(C)=CCNCCCN1CCOCC1 | 8 | 57.6 | 32 | 8 | 32 | 16 | 4 | 16 | 8
CC(C)=CCC/C(C)=C\CCC(C)=CCNCCCN | 16 | 32.1 | 64 | 32 | 128 | 32 | 64 | 256 | 16
CC(C)=CCCC(C)=CCNCCCN1CCCC1=O | 1 | > 150 | 2 | 1 | 1 | 1 | 1 | 2 | 1
CC(C)=CCCC(C)=CCNCCCN1CCCC1 | 1 | > 150 | 2 | 2 | 4 | 2 | 1 | 1 | 2
CC(C)=CCCC(C)=CCNCCN | 4 | 36.2 | 32 | 8 | 16 | 16 | 1 | 4 | 4
CC(C)=CCC/C(C)=C\CCC(C)=CCNCCN | 4 | 32.3 | 8 | 8 | 64 | 32 | 32 | 128 | 8
CC(C)=CCC/C(C)=C\CCC(C)=CCNCCCN1CCN(CCCN)CC1 | 8 | 33.8 | 128 | 8 | 64 | 32 | 4 | 128 | 32
CC(C)=CCC/C(C)=C\CCC(C)=CCNCCCCCN | 16 | 38.4 | 64 | 8 | 16 | 16 | 2 | 32 | 8
CC(C)=CCC/C(C)=C\CCC(C)=CCNCCCOCCCCOCCCN | 4 | > 150 | 8 | 4 | 16 | 8 | 4 | 2 | 2
CC(C)=CCC/C(C)=C\CCC(C)=CCNCCCCN | 16 | 18.1 | 64 | 8 | 64 | 16 | 4 | 256 | 16
CC(C)=CCCC(C)=CCNCCCN | 8 | > 150 | 16 | 8 | 32 | 16 | – | 32 | 8
